Test results from ChEMBL document CHEMBL1152611, “Indene-based frameworks targeting the 5-HT6 serotonin receptor: ring constraint in indenylsulfonamides using cyclic amines and structurally abbreviated counterparts” (Bioorg Med Chem, 2009).

Tests used:
[1] = molecular target: T1, 5-hydroxytryptamine receptor 6 (Homo sapiens, UniProt P50406); assay: Displacement of [3H]LSD from human 5HT6 receptor expressed in HEK293 cells at 100 nM; assay type: cell-based
[2] = molecular target: T1, 5-hydroxytryptamine receptor 6; assay: Binding affinity to 5HT6 receptor
[3] = molecular target: T1, 5-hydroxytryptamine receptor 6; assay: Antagonist activity at 5HT6 receptor; assay type: functional
[4] = molecular target: T2, Alpha-2A adrenergic receptor (Homo sapiens, UniProt P08913); assay: Inhibition of human alpha-2a adrenergic receptor
T2 sequence (P08913 whole entry): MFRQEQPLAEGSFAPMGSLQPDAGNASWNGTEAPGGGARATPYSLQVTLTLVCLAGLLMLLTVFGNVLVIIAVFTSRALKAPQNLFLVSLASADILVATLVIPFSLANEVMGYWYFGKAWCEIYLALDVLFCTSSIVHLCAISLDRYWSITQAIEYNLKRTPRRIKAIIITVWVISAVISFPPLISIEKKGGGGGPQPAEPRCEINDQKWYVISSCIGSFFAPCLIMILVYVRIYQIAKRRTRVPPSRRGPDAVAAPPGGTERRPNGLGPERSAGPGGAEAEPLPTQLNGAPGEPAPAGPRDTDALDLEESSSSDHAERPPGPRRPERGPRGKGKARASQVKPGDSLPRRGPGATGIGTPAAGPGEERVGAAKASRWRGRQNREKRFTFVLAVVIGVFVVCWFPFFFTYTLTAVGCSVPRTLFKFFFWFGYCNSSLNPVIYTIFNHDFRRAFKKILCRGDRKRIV

[5] = molecular target: T1, 5-hydroxytryptamine receptor 6; assay: Antagonist activity at human 5HT6 receptor expressed in HEK293 cells assessed as inhibition of 5-HT-stimulated cAMP accumulation by HTRF assay; assay type: functional, cell-based
Outline: (§1)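 HEK-293F cells stably expressing human 5-HT6, serum-starved overnight, 20,000 cells/well in Ham's F12 with 1 mM IBMX and 20 µM pargyline. Compound or DMSO vehicle (final DMSO ≤2%) added for 30 min at 37 °C, with 5-HT present in antagonist mode. HTRF cAMP detection with cryptate and XL-665, 1 h at room temperature, read at 665/620 nm.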

[6] = molecular target: T1, 5-hydroxytryptamine receptor 6; assay: Antagonist activity at human 5HT6 receptor expressed in HEK293 cells assessed as inhibition of 5-HT-stimulated cAMP accumulation by HTRF assay relative to untreated control; assay type: functional, cell-based; outline: as §1
[7] = molecular target: T1, 5-hydroxytryptamine receptor 6; assay: Displacement of [3H]LSD from human 5HT6 receptor expressed in HEK293 cells; assay type: cell-based
Outline: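 Commercial HEK-293 membranes with human 5-HT6 diluted 1:40 in 50 mM Tris-HCl, 10 mM MgCl2, 0.5 mM EDTA, pH 7.4. Incubated with 2.7 nM [3H]-LSD and 22.9 µg protein for 60 min at 37 °C, then filtered on PEI-treated glass fibre. Nonspecific binding defined with 100 µM serotonin. Triplicate points; IC50 from a regression line, converted to Ki by Cheng-Prusoff.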

[8] = molecular target: T3, 5-hydroxytryptamine receptor 2C (Homo sapiens, UniProt P28335); assay: Inhibition of human 5HT2C receptor
T3 sequence (P28335 whole entry): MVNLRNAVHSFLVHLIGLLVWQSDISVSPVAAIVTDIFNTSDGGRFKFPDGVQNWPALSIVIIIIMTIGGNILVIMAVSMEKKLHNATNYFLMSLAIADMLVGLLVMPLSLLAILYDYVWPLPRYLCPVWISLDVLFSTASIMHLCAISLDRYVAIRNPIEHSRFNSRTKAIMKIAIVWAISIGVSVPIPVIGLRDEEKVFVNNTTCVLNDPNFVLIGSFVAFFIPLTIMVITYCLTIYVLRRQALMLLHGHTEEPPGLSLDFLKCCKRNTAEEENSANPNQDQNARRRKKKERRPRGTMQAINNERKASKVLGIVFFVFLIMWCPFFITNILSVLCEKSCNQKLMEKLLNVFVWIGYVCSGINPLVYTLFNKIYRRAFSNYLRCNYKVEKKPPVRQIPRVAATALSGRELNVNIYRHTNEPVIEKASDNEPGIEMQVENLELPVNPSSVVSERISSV

[9] = molecular target: Sodium-dependent serotonin transporter (Homo sapiens, UniProt P31645); assay: Inhibition of human SERT
[10] = molecular target: T4, 5-hydroxytryptamine receptor 1A (Homo sapiens, UniProt P08908); assay: Inhibition of human 5HT1A receptor
T4 sequence (P08908 whole entry): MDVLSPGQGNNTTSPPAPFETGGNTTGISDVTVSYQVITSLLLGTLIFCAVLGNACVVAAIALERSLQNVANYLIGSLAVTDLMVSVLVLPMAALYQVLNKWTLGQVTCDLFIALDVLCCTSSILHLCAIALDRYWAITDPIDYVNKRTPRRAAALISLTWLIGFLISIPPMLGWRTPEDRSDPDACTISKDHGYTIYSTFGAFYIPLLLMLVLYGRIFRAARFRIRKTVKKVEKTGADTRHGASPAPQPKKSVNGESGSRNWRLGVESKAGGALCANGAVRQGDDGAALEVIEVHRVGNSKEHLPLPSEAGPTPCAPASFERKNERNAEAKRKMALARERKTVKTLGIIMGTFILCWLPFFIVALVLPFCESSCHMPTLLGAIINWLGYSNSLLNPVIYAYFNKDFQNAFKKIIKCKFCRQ

[11] = molecular target: T1, 5-hydroxytryptamine receptor 6; assay: Agonist activity at 5HT6 receptor; assay type: functional
Outline: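 HEK-293F cells stably expressing human 5-HT6, kept overnight in serum-free medium, then 20,000 cells/well in Ham's F12 with 1 mM IBMX and pargyline. Compound (DMSO at most 2% final) added for 30 min at 37 °C without 5-HT. cAMP measured by HTRF (cryptate plus XL-665), 1 h at room temperature, 665/620 nm ratio read.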

[12] = molecular target: T1, 5-hydroxytryptamine receptor 6; assay: Agonist activity at human 5HT6 receptor expressed in HEK293 cells assessed as stimulation of cAMP accumulation by HTRF assay relative to control; assay type: functional, cell-based; outline: as §1
[13] = molecular target: T5, Adrenergic receptor alpha-1 (Rattus norvegicus, UniProt P15823+P23944+P43140); assay: Inhibition of rat alpha1 adrenergic receptor
T5 sequence (P15823 whole entry): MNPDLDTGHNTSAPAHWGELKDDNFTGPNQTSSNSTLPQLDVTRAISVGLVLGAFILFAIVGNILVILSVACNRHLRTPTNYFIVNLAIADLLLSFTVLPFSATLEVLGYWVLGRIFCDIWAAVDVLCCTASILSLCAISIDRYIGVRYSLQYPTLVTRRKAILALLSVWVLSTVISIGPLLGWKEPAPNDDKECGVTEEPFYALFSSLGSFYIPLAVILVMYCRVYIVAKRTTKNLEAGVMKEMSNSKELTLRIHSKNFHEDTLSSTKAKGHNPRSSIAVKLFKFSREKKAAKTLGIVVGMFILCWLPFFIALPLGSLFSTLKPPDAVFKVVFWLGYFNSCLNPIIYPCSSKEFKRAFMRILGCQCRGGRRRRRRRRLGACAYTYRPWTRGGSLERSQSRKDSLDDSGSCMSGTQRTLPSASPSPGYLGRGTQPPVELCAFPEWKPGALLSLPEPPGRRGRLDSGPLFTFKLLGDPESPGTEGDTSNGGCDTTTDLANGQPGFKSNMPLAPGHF
T5 sequence (P23944 whole entry): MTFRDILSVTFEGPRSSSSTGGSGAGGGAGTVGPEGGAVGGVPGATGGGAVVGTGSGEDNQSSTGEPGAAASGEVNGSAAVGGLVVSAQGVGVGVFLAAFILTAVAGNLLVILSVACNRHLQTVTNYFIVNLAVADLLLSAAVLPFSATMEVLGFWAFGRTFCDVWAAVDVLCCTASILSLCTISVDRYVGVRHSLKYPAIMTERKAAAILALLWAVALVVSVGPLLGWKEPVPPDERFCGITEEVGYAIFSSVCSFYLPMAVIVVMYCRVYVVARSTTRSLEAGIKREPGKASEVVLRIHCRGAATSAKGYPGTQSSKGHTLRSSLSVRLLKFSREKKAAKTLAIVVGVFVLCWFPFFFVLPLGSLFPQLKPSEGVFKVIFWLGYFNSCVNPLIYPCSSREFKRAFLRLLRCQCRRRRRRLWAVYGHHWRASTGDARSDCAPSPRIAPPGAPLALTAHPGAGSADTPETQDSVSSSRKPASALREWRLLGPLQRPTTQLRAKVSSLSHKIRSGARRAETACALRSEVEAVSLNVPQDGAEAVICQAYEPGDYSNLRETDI
T5 sequence (P43140 whole entry): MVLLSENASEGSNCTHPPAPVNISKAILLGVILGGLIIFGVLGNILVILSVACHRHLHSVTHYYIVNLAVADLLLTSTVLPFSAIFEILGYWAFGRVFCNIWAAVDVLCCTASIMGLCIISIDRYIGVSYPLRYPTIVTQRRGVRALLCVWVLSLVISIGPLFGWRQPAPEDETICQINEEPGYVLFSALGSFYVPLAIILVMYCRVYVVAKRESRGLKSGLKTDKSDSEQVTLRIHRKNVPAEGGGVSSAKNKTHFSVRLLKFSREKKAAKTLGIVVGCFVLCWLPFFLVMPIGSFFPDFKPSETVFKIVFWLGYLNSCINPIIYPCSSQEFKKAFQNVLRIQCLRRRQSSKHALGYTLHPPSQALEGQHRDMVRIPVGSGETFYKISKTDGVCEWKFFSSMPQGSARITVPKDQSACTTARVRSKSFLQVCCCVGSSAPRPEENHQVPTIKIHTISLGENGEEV

T1 sequence (P50406 whole entry): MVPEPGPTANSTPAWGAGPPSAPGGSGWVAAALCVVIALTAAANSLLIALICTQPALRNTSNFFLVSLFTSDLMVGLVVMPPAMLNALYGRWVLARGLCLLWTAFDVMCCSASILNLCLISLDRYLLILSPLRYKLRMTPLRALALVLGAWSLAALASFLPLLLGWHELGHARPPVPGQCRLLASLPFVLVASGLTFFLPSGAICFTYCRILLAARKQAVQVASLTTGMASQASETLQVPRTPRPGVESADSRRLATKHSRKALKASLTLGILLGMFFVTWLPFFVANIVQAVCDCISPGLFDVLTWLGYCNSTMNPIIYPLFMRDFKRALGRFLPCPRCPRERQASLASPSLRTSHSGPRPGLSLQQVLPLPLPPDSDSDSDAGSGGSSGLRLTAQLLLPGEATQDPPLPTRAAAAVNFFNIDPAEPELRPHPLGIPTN
Chain of Sodium-dependent serotonin transporter (P31645 whole entry): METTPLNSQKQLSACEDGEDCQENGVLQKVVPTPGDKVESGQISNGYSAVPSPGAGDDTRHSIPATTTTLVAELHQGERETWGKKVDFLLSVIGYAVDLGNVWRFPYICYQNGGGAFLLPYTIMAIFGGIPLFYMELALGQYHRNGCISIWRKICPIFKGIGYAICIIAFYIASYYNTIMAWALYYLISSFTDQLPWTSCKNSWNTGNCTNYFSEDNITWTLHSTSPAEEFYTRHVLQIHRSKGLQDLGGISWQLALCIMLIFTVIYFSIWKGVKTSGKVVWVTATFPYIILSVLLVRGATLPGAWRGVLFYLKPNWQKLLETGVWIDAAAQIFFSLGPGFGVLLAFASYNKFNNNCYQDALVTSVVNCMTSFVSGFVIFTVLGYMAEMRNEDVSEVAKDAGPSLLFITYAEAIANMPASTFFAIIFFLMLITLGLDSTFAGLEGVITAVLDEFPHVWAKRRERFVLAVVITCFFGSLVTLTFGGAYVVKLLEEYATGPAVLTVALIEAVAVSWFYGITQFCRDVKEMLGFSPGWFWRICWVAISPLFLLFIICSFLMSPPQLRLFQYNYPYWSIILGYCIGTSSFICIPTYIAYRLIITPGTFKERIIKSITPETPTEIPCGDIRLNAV

Compound	inhibition [1]	IC50 [3]	IC50 [4]	Imax [6]	Ki [7]	IC50 [10]	Ki [2]	other results
CN(C)Cc1cn(S(=O)(=O)c2ccccc2)c2ccccc12		880 nM					3 nM	
Cc1cn(S(=O)(=O)c2ccc(N)cc2)c2ccccc12		320 nM						
O=S(=O)(Nc1ccc2[nH]cc(C[C@H]3CCCN3)c2c1)c1ccc(C(F)(F)F)cc1							0.4 nM	EC50 [11]: 4.5 nM
O=S(=O)(Nc1ccc2[nH]cc(C[C@@H]3CCCN3)c2c1)c1ccc(C(F)(F)F)cc1		21.6 nM					10 nM	

Second part, led by results:

inhibition [1]	IC50 [3]	IC50 [4]	Imax [6]	Ki [7]	IC50 [10]	Compound	Ki [2]	other results
22%						CC1=C(C2CCCN(C)C2)c2cc(NS(=O)(=O)c3sc4ccc(Cl)cc4c3C)ccc2C1 (stereo unspecified)		
75%		> 10000 nM	92%	80 nM	> 10000 nM	CC1=CC(C)(C)c2ccc(NS(=O)(=O)c3c(Cl)nc4sccn34)cc21		IC50 [5]: 2400 nM; IC50 [8]: > 10000 nM; IC50 [9]: > 10000 nM
57%						Cc1c(S(=O)(=O)Nc2ccc3c(c2)C([C@H]2CCN(C)C2)=CC3)sc2ccc(Cl)cc12		
86%		1210 nM	28%	18 nM	> 10000 nM	CC1=C(C2CCCN(C)C2)c2cc(NS(=O)(=O)c3c(Cl)nc4sccn34)ccc2C1 (stereo unspecified)		
84%		> 1000 nM	10%	64 nM	> 10000 nM	COc1cc2c(cc1NS(=O)(=O)c1c(Cl)nc3sccn13)C(C)=C(C)C2		Emax [12]: 49%; IC50 [13]: > 10000 nM; IC50 [8]: > 1000 nM; IC50 [9]: > 10000 nM
